Each block holds one molecule with its values, some of them ahead of it.
How the values were obtained:
[1] = tested on: Liver microsome; test: Drug metabolism in pooled human liver microsomes assessed as compound formation at 10 uM incubated for 60 mins in presence of NADPH by uHPLC-MS/MS method; assay type: ADME; conditions: 1 h
In short: (§1)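 Metabolite identification in human liver microsome incubations with 10 μM substrate. Products were assigned by m/z (monooxygenated, dihydroxylated, N-dealkylated), uHPLC retention time and MS/MS fragment ions. Parallel incubations in isotopic water located the inserted oxygen from +2 shifts in fragment masses.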

[2] = Retention time of the compound by uHPLC-MS/MS method; assay type: physicochemical; in short: as §1
[3] = target: T1, Cytochrome P450 1A2 (Homo sapiens, UniProt P05177); test: Drug metabolism assessed as CYP1A2 (unknown origin)-mediated compound formation at 10 uM incubated for 60 mins in presence of NADPH by uHPLC-MS/MS method; assay type: ADME; conditions: 1 h
T1 sequence (P05177 whole entry): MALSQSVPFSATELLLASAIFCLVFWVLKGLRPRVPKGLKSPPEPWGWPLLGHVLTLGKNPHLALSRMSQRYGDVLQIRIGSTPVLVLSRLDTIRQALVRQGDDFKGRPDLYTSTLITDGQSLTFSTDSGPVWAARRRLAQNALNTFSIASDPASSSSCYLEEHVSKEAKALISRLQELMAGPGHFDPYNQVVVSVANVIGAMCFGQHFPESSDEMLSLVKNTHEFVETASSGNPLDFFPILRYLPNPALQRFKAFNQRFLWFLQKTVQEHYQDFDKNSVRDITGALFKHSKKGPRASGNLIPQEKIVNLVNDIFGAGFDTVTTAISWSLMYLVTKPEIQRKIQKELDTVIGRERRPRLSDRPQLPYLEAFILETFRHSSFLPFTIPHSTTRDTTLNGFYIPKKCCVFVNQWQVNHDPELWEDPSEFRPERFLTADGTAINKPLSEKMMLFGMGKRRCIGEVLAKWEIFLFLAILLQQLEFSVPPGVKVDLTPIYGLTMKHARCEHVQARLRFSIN
In short: (§2)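 Individual cDNA-expressed human P450s (CYP2B6 in insect microsomes) were incubated separately with each analogue at 10 μM. The enzyme panel covers the major drug-metabolizing P450s. Products were monitored as the metabolites first found in human liver microsome incubations, identified by m/z and retention time.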

[4] = target: T2, Cytochrome P450 2B6 (Homo sapiens, UniProt P20813); test: Drug metabolism assessed as CYP2B6 (unknown origin)-mediated compound formation at 10 uM incubated for 60 mins in presence of NADPH by uHPLC-MS/MS method; assay type: ADME; conditions: 1 h; in short: as §2
T2 sequence (P20813 whole entry): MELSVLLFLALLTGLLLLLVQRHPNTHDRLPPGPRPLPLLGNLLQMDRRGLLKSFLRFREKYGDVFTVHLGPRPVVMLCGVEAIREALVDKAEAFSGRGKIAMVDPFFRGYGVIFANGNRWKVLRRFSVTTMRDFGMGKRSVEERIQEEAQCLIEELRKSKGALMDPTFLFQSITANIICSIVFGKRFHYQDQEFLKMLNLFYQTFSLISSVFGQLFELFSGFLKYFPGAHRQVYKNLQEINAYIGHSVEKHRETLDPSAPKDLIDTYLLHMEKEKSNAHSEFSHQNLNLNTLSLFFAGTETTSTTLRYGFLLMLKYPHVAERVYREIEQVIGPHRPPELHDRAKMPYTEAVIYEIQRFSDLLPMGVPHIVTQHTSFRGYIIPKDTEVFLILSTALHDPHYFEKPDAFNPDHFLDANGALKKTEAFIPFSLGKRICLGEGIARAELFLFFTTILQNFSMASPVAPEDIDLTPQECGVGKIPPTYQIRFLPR

[5] = target: T3, Cytochrome P450 3A5 (Homo sapiens, UniProt P20815); test: Drug metabolism assessed as CYP3A5 (unknown origin)-mediated compound formation at 10 uM incubated for 60 mins in presence of NADPH by uHPLC-MS/MS method; assay type: ADME; conditions: 1 h; in short: as §2
Target sequence in this assay (P20815 whole entry): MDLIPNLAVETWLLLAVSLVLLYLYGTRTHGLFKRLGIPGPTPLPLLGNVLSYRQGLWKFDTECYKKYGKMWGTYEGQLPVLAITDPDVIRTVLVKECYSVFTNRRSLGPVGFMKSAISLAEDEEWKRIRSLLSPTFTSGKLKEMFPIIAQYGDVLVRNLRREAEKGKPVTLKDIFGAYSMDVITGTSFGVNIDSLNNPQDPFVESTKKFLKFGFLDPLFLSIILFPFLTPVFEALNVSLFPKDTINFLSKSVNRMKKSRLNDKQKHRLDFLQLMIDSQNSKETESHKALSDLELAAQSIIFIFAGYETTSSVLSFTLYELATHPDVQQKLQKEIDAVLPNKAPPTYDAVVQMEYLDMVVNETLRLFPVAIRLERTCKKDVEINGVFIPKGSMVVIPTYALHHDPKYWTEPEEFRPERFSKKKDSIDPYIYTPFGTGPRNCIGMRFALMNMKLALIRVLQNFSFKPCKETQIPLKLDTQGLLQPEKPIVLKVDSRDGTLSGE

[6] = tested on: Liver microsome; test: Drug metabolism in pooled human liver microsomes assessed as compound formation at 10 uM incubated for 60 mins in presence of NADPH and using isotopic water by uHPLC-MS/MS method; assay type: ADME; conditions: 1 h; in short: as §1
[7] = tested on: Liver microsome; test: Drug metabolism in pooled human liver microsomes assessed as mono-oxygenated metabolite formation at 10 uM incubated for 60 mins in presence of NADPH by uHPLC-MS/MS method; assay type: ADME; conditions: 1 h; in short: as §1
[8] = target: T1, Cytochrome P450 1A2; test: Drug metabolism assessed as CYP1A2 (unknown origin)-mediated metabolite formation at 10 uM incubated for 60 mins in presence of NADPH by uHPLC-MS/MS method; assay type: ADME; conditions: 1 h; in short: as §2
[9] = target: T2, Cytochrome P450 2B6; test: Drug metabolism assessed as CYP2B6 (unknown origin)-mediated metabolite formation at 10 uM incubated for 60 mins in presence of NADPH by uHPLC-MS/MS method; assay type: ADME; conditions: 1 h; in short: as §2
[10] = target: T4, CYP2B6 (Homo sapiens, UniProt P20813); test: Activity of CYP2B6 (unknown origin) pre-incubated for 5 mins in presence of NADPH by uHPLC-MS/MS based substrate depletion kinetics assay; assay type: ADME; conditions: CYP2B6 enzyme (unknown origin)
T4 sequence (P20813 whole entry): T2 sequence (P20813 whole entry)
In short: (§3)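 cDNA-expressed CYP2B6 in insect microsomes. Parent loss was followed over time by substrate depletion, chosen because several metabolites form. Km and maximum depletion rate constant (kdep max, min–1) were derived from depletion kinetics, and Vmax was expressed as pmol/min/pmol P450.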

[11] = target: T2, Cytochrome P450 2B6; test: Activity of CYP2B6 (unknown origin) assessed as maximum depletion rate constant pre-incubated for 5 mins in presence of NADPH by uHPLC-MS/MS based substrate depletion kinetics assay; assay type: ADME; in short: as §3
[12] = target: T2, Cytochrome P450 2B6; test: Activity of CYP2B6 (unknown origin) assessed per pmol protein pre-incubated for 5 mins in presence of NADPH by uHPLC-MS/MS based substrate depletion kinetics assay; assay type: ADME; in short: as §3
[13] = target: T4, CYP2B6; test: Inhibition of CYP2B6 (unknown origin) assessed as reduction in hydroxybupropion formation by measuring remaining enzyme activity at 10 uM incubated for 10 mins by uHPLC-MS/MS method; assay type: ADME; conditions: probe bupropion (hydroxybupropion formation), read-out: Activity
In short: (§4)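 CYP2B6 insect microsomes were coincubated with the probe substrate bupropion plus test compound at 10 μM. Hydroxybupropion formation was measured and compared with a vehicle control.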

[14] = target: T3, Cytochrome P450 3A5; test: Drug metabolism assessed as CYP3A5 (unknown origin)-mediated metabolite formation at 10 uM incubated for 60 mins in presence of NADPH by uHPLC-MS/MS method; conditions: 1 h
Target sequence in this assay (P20815 whole entry, looked up): as the sequence (P20815 whole entry) above

[15] = tested on: Liver microsome; test: Drug metabolism in pooled human liver microsomes assessed as metabolite formation at 10 uM incubated for 60 mins in presence of NADPH by uHPLC-MS/MS method; assay type: ADME; conditions: 1 h; in short: as §1
[16] = target: T2, Cytochrome P450 2B6; test: (§5) Inhibition of CYP2B6 (unknown origin) assessed as reduction in hydroxybupropion formation at 10 uM incubated for 10 mins by uHPLC-MS/MS method; assay type: ADME; conditions: 10 min, 10 µM; in short: as §4
[17] = target: T4, CYP2B6; test: as §5; assay type: ADME; conditions: CYP2B6 enzyme (unknown origin), probe bupropion (hydroxybupropion formation); in short: as §4

Drug metabolism [1]: metabolite_detected | Retention_time [2]: 5.11 min
Compound: CC(O)CC#CC1(C(F)(F)F)OC(=O)Nc2ccc(Cl)cc21 (stereo unspecified)

Drug metabolism [1]: metabolite_detected | Retention_time [2]: 5.6 min
Compound: CCC(O)C#CC1(C(F)(F)F)OC(=O)Nc2ccc(Cl)cc21 (stereo unspecified)

Drug metabolism [1]: metabolite_detected | Retention_time [2]: 6.98 min | Drug metabolism [3]: metabolite_detected | Drug metabolism [4]: metabolite_detected | Drug metabolism [5]: metabolite_detected
Compound: CCCC#CC1(C(F)(F)F)OC(=O)Nc2c(O)cc(Cl)cc21 (stereo unspecified)

Drug metabolism [1]: metabolite_detected | Retention_time [2]: 5 min | Drug metabolism [6]: metabolite_detected
Compound: OC1(C#C[C@]2(C(F)(F)F)OCNc3ccc(Cl)cc32)CC1

Drug metabolism [7]: metabolite_detected | Drug metabolism [8]: metabolite_detected | Drug metabolism [9]: metabolite_detected | Km [10]: 1.1 µM | K [11]: 0.0088 min⁻¹ | Vmax [12]: 0.97 pmol/min | activity at 10 min, 10 µM [13]: 27% | Drug metabolism [14]: metabolite_detected
Compound: CCCC#CC1(C(F)(F)F)OC(=O)Nc2ccc(Cl)cc21 (racemic)

Drug metabolism [15]: metabolite_detected | inhibition (INH) [16]: Not Active
Compound: COc1ccc(C(=O)Nc2ccc(Cl)cc2C(O)(C#CC2CC2)C(F)(F)F)cc1 (racemic)

Km [10]: 0.45 µM | K [11]: 0.023 min⁻¹ | Vmax [12]: 1 pmol/min | inhibition at 10 min, 10 µM [17]: 93%
Compound: O=C1Nc2ccc(Cl)cc2[C@@](C#CC2CC2)(C(F)(F)F)O1 [EFAVIRENZ]

Source: ChEMBL document CHEMBL3351404, “Structure-Activity Studies Reveal the Oxazinone Ring Is a Determinant of Cytochrome P450 2B6 Activity Toward Efavirenz” (ACS Med Chem Lett, 2014)
